Laboratory results as given in ChEMBL document CHEMBL2157871, “Identification of a novel and orally available benzimidazole derivative as an NPY Y5 receptor antagonist with in vivo efficacy” (Bioorg Med Chem Lett, 2012).

Key:
[1] = Kinetic solubility of the compound in 1%DMSO at pH 6.8; type: physicochemical; settings: read-out: Kinetic_solubility
In short: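 Kinetic solubility measured at pH 6.8 from a 1% DMSO solution.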

Cytochrome P450 2C9 = Cytochrome P450 2C9 (Homo sapiens, UniProt P11712); assay: Inhibition of CYP2C9; type: ADME
Sequence of Cytochrome P450 2C9 (P11712 whole entry): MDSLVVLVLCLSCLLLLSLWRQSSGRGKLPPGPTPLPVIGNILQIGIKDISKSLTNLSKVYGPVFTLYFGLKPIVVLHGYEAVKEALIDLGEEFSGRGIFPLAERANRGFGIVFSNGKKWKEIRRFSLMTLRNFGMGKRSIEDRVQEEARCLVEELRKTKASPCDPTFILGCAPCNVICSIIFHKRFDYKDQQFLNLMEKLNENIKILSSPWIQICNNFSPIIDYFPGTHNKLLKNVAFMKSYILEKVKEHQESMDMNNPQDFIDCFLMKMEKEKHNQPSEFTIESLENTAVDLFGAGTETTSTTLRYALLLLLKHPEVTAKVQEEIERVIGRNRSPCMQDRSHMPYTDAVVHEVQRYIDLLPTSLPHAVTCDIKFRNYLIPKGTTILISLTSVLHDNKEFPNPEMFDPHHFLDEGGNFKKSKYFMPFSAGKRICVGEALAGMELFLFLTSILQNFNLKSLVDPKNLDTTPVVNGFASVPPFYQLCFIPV

Cytochrome P450 3A4 = Cytochrome P450 3A4 (Homo sapiens, UniProt P08684); assay: Inhibition of CYP3A4; type: ADME
Sequence of Cytochrome P450 3A4 (P08684 whole entry): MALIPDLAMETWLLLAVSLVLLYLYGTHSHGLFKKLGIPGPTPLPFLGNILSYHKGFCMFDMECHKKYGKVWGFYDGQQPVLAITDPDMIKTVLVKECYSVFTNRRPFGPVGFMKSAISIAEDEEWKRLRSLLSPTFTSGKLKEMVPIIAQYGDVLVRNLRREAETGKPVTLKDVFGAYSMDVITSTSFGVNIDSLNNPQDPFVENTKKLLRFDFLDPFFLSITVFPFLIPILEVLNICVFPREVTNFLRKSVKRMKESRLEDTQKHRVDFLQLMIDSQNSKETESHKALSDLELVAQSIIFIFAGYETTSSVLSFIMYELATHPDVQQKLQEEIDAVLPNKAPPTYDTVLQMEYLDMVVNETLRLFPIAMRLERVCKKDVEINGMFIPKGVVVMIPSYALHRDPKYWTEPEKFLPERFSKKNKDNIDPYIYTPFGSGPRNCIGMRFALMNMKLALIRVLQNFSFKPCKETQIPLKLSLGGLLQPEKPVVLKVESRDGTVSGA

Cytochrome P450 2D6 = Cytochrome P450 2D6 (Homo sapiens, UniProt P10635); assay: Inhibition of CYP2D6; type: ADME
Sequence of Cytochrome P450 2D6 (P10635 whole entry): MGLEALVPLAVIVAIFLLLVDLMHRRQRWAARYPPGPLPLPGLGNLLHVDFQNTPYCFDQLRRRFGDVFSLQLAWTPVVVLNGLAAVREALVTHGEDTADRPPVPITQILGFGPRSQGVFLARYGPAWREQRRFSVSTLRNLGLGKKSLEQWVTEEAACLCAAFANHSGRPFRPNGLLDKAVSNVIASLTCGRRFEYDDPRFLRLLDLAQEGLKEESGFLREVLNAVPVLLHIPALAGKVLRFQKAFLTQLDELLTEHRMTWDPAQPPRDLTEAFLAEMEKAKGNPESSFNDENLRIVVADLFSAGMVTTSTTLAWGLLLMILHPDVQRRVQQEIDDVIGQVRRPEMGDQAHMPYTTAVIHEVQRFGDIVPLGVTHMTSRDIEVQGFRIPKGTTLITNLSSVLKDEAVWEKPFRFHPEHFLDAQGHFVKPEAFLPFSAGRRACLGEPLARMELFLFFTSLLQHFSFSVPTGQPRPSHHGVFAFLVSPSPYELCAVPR

[2] = Metabolic stability in human liver microsomes assessed as compound remaining after 30 mins; type: ADME, Microsome; settings: read-out: Stability
In short: (§1)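 Human or rat liver microsomes incubated with compound for 30 min. Result given as percent of parent compound remaining.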

[3] = target: T1, Neuropeptide Y receptor type 5 (Mus musculus, UniProt O70342); assay: Displacement of [125I]PYY from mouse NPY Y5 receptor
T1 sequence (O70342 whole entry): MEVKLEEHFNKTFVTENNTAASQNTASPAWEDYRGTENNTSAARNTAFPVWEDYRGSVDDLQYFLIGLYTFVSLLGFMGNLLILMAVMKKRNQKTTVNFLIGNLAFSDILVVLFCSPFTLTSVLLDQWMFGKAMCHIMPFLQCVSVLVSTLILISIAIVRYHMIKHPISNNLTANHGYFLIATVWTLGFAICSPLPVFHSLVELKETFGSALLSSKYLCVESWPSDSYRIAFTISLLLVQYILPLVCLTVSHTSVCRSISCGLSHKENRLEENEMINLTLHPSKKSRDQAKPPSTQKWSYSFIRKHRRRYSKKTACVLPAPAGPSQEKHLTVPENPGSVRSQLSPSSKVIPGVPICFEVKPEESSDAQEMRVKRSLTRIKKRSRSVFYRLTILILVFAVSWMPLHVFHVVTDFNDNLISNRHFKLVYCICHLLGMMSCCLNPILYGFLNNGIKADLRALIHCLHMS
In short: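 Competition binding at mouse NPY Y5 receptors with 125I-PYY as ligand. IC50 is the concentration giving 50% inhibition of total specific binding, taken as the mean of two or more independent assays.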

Cytochrome P450 1A2 = target: T2, Cytochrome P450 1A2 (Homo sapiens, UniProt P05177); assay: Inhibition of CYP1A2; type: ADME
T2 sequence (P05177 whole entry): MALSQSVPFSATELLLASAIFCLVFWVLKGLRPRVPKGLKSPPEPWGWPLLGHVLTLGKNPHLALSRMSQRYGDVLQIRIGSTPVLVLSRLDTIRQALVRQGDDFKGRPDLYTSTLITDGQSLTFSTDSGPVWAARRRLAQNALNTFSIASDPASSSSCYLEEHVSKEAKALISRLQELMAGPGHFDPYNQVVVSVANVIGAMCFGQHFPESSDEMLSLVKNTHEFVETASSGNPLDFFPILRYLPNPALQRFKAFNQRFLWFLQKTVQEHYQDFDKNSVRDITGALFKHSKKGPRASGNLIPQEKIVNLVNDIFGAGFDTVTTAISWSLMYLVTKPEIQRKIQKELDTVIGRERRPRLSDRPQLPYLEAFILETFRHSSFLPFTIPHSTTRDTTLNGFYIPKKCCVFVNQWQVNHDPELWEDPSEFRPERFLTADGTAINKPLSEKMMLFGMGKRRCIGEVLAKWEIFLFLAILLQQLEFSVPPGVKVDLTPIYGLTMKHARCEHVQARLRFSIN

[4] = Metabolic stability in rat liver microsomes assessed as compound remaining after 30 mins; type: ADME, Microsome; settings: read-out: Stability; in short: as §1
Cytochrome P450 2C19 = Cytochrome P450 2C19 (Homo sapiens, UniProt P33261); assay: Inhibition of CYP2C19; type: ADME
Sequence of Cytochrome P450 2C19 (P33261 whole entry): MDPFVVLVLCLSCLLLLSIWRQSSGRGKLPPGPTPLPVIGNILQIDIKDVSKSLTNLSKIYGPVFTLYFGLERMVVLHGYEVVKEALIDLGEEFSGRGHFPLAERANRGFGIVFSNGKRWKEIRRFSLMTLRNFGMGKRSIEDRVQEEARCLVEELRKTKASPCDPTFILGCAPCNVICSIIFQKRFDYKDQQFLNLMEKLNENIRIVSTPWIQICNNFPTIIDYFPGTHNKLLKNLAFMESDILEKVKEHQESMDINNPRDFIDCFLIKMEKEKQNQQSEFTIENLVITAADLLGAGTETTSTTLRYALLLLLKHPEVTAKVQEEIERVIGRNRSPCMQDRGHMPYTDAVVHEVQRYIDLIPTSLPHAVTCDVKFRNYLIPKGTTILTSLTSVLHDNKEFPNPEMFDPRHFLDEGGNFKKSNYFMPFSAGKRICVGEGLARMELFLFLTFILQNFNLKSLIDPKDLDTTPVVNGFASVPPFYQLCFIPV

Row | SMILES | solubility kinetic [1] | INH (Cytochrome P450 2C9) [µM] | INH (Cytochrome P450 3A4) [µM] | INH (Cytochrome P450 2D6) [µM] | remaining at 0.5 h [2] [%] | IC50 [3] [nM] | INH (Cytochrome P450 1A2) [µM] | remaining at 0.5 h [4] [%] | INH (Cytochrome P450 2C19) [µM]
1 | O=S(=O)(CC(F)(F)F)c1ccc2[nH]c(N3CCOC(c4ccccc4)C3)nc2c1 (stereo not given) | > 50 µM | > 20 | 15 | > 20 | 85 | 0.21 | > 20 | 63.5 | > 20
2 | CCS(=O)(=O)c1ccc2[nH]c(N3CCOC(c4ccc(F)cc4)C3)nc2c1 (stereo not given) | > 50 µM | > 20 | > 20 | > 20 | 92.4 | 1.05 | > 20 | 87.1 | > 20
3 | CCCS(=O)(=O)c1ccc2[nH]c(N3CCC(c4ccccc4)C3)nc2c1 (stereo not given) | 15.4 µM | 17 | 14 | > 20 | 74.9 | 1.01 | > 20 | 19.2 | > 20
4 | CC(C)S(=O)(=O)c1ccc2nc(N3CCOC(c4ccccc4)C3)[nH]c2c1 (stereo not given) | > 50 µM | > 20 | 16 | > 20 | 87 | 1.33 | 15 | 49.5 | 19
5 | CCCS(=O)(=O)c1ccc2nc(C3CCC(=O)N(c4ccccc4)C3)[nH]c2c1 (stereo not given) | > 50 µM | > 20 | > 20 | > 20 | 81.1 | 193 | > 20 | 62 | > 20
6 | CC(C)(C(F)(F)F)S(=O)(=O)c1ccc2nc(N3CCOC(c4ccccc4)C3)[nH]c2c1 (stereo not given) | 11.6 µM | 11 | 8.2 | 18 | 60.2 | 1.43 | 18 | 37.8 | 17
7 | CCCS(=O)(=O)c1ccc2nc(N3CCCC(c4ccccc4)C3)[nH]c2c1 (stereo not given) | 19.1 µM | 9.4 | 6.9 | 13 | 45.2 | 0.29 | > 20 | 2.2 | 12
8 | CC(C)CS(=O)(=O)c1ccc2[nH]c(N3CCOC(c4ccccc4)C3)nc2c1 (stereo not given) | 43.2 µM | 17 | 9.3 | > 20 | 55.1 | 0.28 | > 20 | 2.4 | > 20
9 | CCCS(=O)(=O)c1ccc2[nH]c(C3CN(c4ccccc4)CCO3)nc2c1 (stereo not given) | > 50 µM | > 20 | > 20 | > 20 | 66.1 | 15.9 | > 20 | 7.5 | > 20
10 | CCCS(=O)(=O)c1ccc2[nH]c(C3CCOC(c4ccccc4)C3)nc2c1 (mixture of isomers) | > 50 µM | > 20 | > 20 | > 20 | 65 | 17.2 | > 20 | 74 | 20
11 | CC(C)(C)S(=O)(=O)N[C@H]1CC[C@H](C(=O)Nc2ccc(C(F)(F)F)cn2)CC1 [VELNEPERIT] | 1.6 µg/mL | – | – | – | – | 4.6 | – | – | –
12 | CCCS(=O)(=O)c1ccc2[nH]c(N3CCNC(c4ccccc4)C3)nc2c1 (stereo not given) | > 50 µM | > 20 | > 20 | > 20 | 64.4 | 6.82 | > 20 | 44 | > 20
13 | CCCS(=O)(=O)c1ccc2nc(N3CCOC(c4ccccc4)C3)[nH]c2c1 (stereo not given) | > 50 µM | > 20 | > 20 | > 20 | 77.9 | 0.6 | > 20 | 45.9 | 19
14 | CCCS(=O)(=O)c1ccc2nc(N3CCN(C)C(c4ccccc4)C3)[nH]c2c1 (stereo not given) | > 50 µM | > 20 | > 20 | > 20 | 21.9 | 4.99 | > 20 | 21.1 | > 20
15 | CC(C)(C)S(=O)(=O)c1ccc2[nH]c(N3CCOC(c4ccccc4)C3)nc2c1 (stereo not given) | 10.7 µM | > 20 | 14 | > 20 | 78.5 | 4.27 | > 20 | 56.4 | > 20
16 | CCS(=O)(=O)c1ccc2[nH]c(N3CCOC(c4ccc(Cl)cc4)C3)nc2c1 (stereo not given) | 38.1 µM | > 20 | 13 | 18 | 94.6 | 0.85 | 9.2 | 87.2 | 9.1
17 | CCS(=O)(=O)c1ccc2[nH]c(N3CCOC(c4ccc(OC)cc4)C3)nc2c1 (stereo not given) | > 50 µM | > 20 | > 20 | > 20 | 81 | 3.03 | > 20 | 48 | > 20
18 | O=S(=O)(c1ccc2nc(N3CCOC(c4ccccc4)C3)[nH]c2c1)C(F)(F)F (stereo not given) | 3.7 µM | 4.5 | 2.3 | 5.5 | 81.7 | 0.73 | 17 | 67.9 | 1.7
